According to ChEMBL document CHEMBL3112425, “Design, synthesis, and structure-activity relationship studies of a potent PACE4 inhibitor” (J Med Chem, 2014):
Peptide text beside a SMILES is read from it. * marks the point of attachment. X1 = N=C(N)NC/C=C/CN*

Legend:
[1] = biological target: T1, Neuroendocrine convertase 2 (Homo sapiens, UniProt P16519); assay: Inhibition of human PC2 expressed in drosophila schneider 2 cells using pyroGlu-Arg-Thr-Lys-Arg-AMC as substrate after 1 hr
T1 sequence (P16519 whole entry): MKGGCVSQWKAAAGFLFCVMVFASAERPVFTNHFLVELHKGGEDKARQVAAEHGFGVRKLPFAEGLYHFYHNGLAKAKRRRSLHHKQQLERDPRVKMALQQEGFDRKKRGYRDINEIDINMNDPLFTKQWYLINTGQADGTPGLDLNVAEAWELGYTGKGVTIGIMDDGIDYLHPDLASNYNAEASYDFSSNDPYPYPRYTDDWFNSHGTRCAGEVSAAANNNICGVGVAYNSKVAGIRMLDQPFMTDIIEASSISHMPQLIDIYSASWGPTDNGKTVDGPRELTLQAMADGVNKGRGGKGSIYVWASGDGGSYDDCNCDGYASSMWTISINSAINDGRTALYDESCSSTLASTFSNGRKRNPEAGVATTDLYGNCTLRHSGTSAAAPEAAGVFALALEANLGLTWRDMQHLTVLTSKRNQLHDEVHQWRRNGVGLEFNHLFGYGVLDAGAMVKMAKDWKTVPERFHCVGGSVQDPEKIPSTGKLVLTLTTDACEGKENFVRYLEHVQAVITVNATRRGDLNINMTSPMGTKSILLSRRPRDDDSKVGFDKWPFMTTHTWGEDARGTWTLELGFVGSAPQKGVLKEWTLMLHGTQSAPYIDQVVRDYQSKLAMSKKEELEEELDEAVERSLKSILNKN
Procedure, shortened: (§1)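 Human enzymes were expressed in Drosophila S2 cells and purified. Fluorogenic pyroGlu-RTKR-AMC was used at fixed concentration with varied inhibitor, 37 °C over 1 h. Buffers: furin, 100 mM Hepes pH 7.5, 1 mM CaCl2, 1 mM β-mercaptoethanol, 1.8 mg/mL BSA; PACE4 and PC7, 20 mM Bis-Tris pH 6.5, 1 mM CaCl2, 1.8 mg/mL BSA; PC2, same buffer at pH 5.7. Ki from IC50 (Cheng–Prusoff), or apparent Ki (Morrison) for tight binders. Triplicate, mean ± SD.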

[2] = biological target: T2, Proprotein convertase subtilisin/kexin type 7 (Homo sapiens, UniProt Q16549); assay: Inhibition of human PC7 expressed in drosophila schneider 2 cells using pyroGlu-Arg-Thr-Lys-Arg-AMC as substrate after 1 hr; procedure, shortened: as §1
T2 sequence (Q16549 whole entry): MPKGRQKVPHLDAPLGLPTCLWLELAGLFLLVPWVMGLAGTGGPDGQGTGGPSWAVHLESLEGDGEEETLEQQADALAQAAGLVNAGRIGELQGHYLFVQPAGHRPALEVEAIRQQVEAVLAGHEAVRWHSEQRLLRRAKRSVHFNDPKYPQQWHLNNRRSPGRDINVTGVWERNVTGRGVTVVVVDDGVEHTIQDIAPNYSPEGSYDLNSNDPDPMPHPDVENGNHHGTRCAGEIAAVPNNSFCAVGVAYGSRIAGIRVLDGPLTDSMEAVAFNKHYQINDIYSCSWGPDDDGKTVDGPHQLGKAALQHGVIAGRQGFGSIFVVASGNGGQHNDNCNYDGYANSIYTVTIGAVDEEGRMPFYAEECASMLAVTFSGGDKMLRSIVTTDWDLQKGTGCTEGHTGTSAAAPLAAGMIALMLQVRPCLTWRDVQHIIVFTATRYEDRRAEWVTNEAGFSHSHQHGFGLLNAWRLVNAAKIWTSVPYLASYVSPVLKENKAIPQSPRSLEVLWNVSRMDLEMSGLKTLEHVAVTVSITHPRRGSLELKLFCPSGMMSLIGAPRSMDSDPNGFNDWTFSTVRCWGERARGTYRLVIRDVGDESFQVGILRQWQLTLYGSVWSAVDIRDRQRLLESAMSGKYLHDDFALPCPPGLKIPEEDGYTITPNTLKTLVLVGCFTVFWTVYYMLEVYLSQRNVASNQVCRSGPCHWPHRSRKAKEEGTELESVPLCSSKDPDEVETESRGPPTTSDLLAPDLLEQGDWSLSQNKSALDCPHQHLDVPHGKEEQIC

[3] = biological target: Furin (Homo sapiens, UniProt P09958); assay: Inhibition of human recombinant furin expressed in drosophila schneider 2 cells using pyroGlu-Arg-Thr-Lys-Arg-AMC as substrate after 1 hr; procedure, shortened: as §1
Furin, sequence (P09958 whole entry): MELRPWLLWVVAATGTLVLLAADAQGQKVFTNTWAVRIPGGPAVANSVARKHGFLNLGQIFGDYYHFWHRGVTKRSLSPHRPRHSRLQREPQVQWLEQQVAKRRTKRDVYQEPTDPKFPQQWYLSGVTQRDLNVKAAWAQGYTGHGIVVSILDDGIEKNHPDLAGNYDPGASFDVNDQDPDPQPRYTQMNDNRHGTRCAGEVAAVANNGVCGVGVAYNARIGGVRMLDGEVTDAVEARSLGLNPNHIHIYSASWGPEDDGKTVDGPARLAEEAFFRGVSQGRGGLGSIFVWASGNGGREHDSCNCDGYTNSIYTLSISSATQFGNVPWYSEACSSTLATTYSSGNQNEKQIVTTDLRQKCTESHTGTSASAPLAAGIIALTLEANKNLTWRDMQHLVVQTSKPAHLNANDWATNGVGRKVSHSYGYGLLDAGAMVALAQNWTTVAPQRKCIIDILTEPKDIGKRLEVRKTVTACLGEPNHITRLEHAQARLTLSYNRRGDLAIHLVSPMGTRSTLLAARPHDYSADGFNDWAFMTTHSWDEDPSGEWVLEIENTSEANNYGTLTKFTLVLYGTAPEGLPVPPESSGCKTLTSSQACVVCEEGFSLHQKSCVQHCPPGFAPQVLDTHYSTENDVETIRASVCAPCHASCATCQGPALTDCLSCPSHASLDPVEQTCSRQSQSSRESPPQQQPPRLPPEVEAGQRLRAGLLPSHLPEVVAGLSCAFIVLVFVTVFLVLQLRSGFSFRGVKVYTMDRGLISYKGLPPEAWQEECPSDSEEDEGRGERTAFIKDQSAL

[4] = system: LNCaP; assay: Cytotoxicity against human LNCAP cells after 72 hrs by MTT assay; assay type: functional, cell-based
Procedure, shortened: (§2)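 Prostate cancer cells were kept in RPMI 1640 at 37 °C, 5% CO2, with 5% FBS for DU145 and 10% FBS for LNCaP and PC3. After 24 h, medium was changed and peptides added at various concentrations, up to 350 μM. Viability was read by MTT after 72 h treatment. IC50 from dose–response curves, triplicate, mean ± SEM.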

[5] = Half life in CD-1 mouse plasma at 0.5 ug/uL by RP-HPLC analysis; assay type: ADME, cell-free
Procedure, shortened: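 Peptides at 0.5 μg/μL were incubated at 37 °C in heparinized plasma pooled from mixed-sex CD1 mice. At each time point the reaction was stopped with 1 M guanidinium-HCl, then acetonitrile, and proteins were spun out. Supernatant peptide AUC (RP-HPLC) was compared with non-incubated samples. Half-life came from a one-phase decay fit. Run ≥3 times, duplicate per time point.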

[6] = system: PC-3; assay: Cytotoxicity against human PC3 cells after 72 hrs by MTT assay; assay type: functional, cell-based; conditions: PC-3, 72 h; procedure, shortened: as §2
[7] = system: Plasma; assay: Drug degradation in CD-1 mouse plasma at 0.5 ug/uL after 30 mins by MALDI-TOF MS analysis; assay type: ADME, cell-free; conditions: 0.5 h
Procedure, shortened: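 For fragment mapping, 100 μg peptide was incubated in murine plasma at 37 °C. At each time point, plasma samples were quenched with 3% TFA. Proteins were precipitated with 2 volumes acetonitrile and centrifuged at 17 000g. Supernatants were analyzed by MALDI-TOF MS for C-terminally truncated fragments.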

[8] = system: DU-145; assay: Cellular uptake in human DU145 cells after 1 hr by propidium iodide staining-based FACS analysis; assay type: ADME, cell-based; conditions: du-145, 1 h
Procedure, shortened: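 FITC-βAla-labelled peptides at 10 μM were given to DU145 cells for 1 h in serum-free RPMI. Cells were collected, then washed twice with 0.05% trypsin (5 min, 37 °C) to strip membrane-bound peptide. Propidium iodide (10 μg/mL, 2 min) excluded damaged cells. FACS read 10 000 events/sample as geometric mean fluorescence, against untreated-cell autofluorescence.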

Ki [1]: 1.7 nM | Ki [2]: 72 nM | Ki [3]: 27 nM | half-life at 0.5 ug/uL [5]: 7.2 h | Stability [7]: Unstable | Drug uptake [8]: Active
Compound: CC(=O)N[C@@H](CC(C)C)C(=O)N[C@@H](CC(C)C)C(=O)N[C@@H](CC(C)C)C(=O)N[C@@H](CC(C)C)C(=O)N[C@@H](CCCNC(=N)N)C(=O)N[C@H](C(=O)N[C@@H](CCCCN)C(=O)NC/C=C/CNC(=N)N)C(C)C (Ac-LLLLRVK-X1)
IC50 [4]: 70000 nM | IC50 [6]: 200000 nM
